These results are taken from ChEMBL document CHEMBL1139044, “Design and synthesis of furoxan-based nitric oxide-releasing glucocorticoid derivatives with potent anti-inflammatory activity and improved safety” (2007).

Experiment [1] relates to Rattus norvegicus. Briefly: Antihypertension activity in SD rat assessed as diastolic arterial pressure at 43.4 mg/kg for 3 weeks.
For experiment [2], the system named is Rattus norvegicus. Kind of experiment: Anti-acute-inflammatory activity in rat assessed as carrageenan induced paw edema volume at 21.7 mg/kg after 4 hrs. In kind it is functional. The method, boiled down: (§1)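 Rats, n = 8 per group, with CMC-Na as the vehicle control. Paw swelling was induced with carrageenan, and edema volume (ml) was recorded hourly from 1 to 6 h. Significance was tested against the CMC-Na group.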
(Carrageenan injected into the paw causes an acute inflammation.)

Experiment [3] has as its system Osteoblast. Kind of experiment: Effect on alkaline phosphatase activity per 100 ml in SD mouse osteoblasts at 0.1 pmol/L after 48 hrs […]. Background: Formazan colour is commonly taken as a measure of viable cells.
Experiment [4] has as its system Rattus norvegicus. Briefly: Antihypertension activity in SD rat assessed as systolic arterial pressure at 43.4 mg/kg for 3 weeks.
The test system of experiment [5] is Rattus norvegicus. Briefly: Anti-acute-inflammatory activity in rat assessed as carrageenan induced paw edema volume at 21.7 mg/kg after 1 hr. In kind it is functional. Put shortly:
as §1

Experiment [6] deals with Osteoblast. Kind of experiment: Effect on alkaline phosphatase activity per 100 ml in SD mouse osteoblasts at 1 nmol/L after 48 hrs […]. In kind it is functional.
In experiment [7] the test system is Rattus norvegicus. Kind of experiment: Anti-acute-inflammatory activity in rat assessed as carrageenan induced paw edema volume at 21.7 mg/kg after 2 hrs. Format: functional. Put shortly:
as §1

For experiment [8], the system named is Rattus norvegicus. Kind of experiment: Anti-acute-inflammatory activity in rat assessed as carrageenan induced paw edema volume at 21.7 mg/kg after 5 hrs. Format: functional. Put shortly:
as §1

Experiment [9] deals with Osteoclast. Briefly: Inhibition of survival rate of SD mouse osteoclasts at 10 umol/L after 48 hrs by TRAP assay. Format: functional, cell-based.
The test system of experiment [10] is Rattus norvegicus. Briefly: Nitric oxide level in SD rat serum at 43.4 mg/kg for 3 weeks by nitrate reductase assay.
For experiment [11], the system named is Osteoblast. Briefly: Effect on alkaline phosphatase activity per 100 ml in SD mouse osteoblasts at 1 pmol/L after 48 hrs […]. Format: functional.
Experiment [12] has as its system Rattus norvegicus. Kind of experiment: Anti-acute-inflammatory activity in rat assessed as carrageenan induced paw edema volume at 21.7 mg/kg after 3 hrs. Format: functional. The method, boiled down:
as §1

In experiment [13] the test system is Osteoblast. Kind of experiment: Effect on alkaline phosphatase activity per 100 ml in SD mouse osteoblasts at 10 umol/L after 48 hrs […]. Format: functional.
In experiment [14] the test system is Rattus norvegicus. Briefly: Anti-acute-inflammatory activity in rat assessed as carrageenan induced paw edema volume at 21.7 mg/kg after 6 hrs. Format: functional. Put shortly: as §1
Experiment [15] has as its system Osteoclast. Briefly: Increase in survival rate of SD mouse osteoclasts at 10 pmol/L to 100 nmol/L after 48 hrs by TRAP assay. In kind it is functional, cell-based.
Experiment [16] concerns Rattus norvegicus. Briefly: Antihypertension activity in SD rat assessed as heart rate at 43.4 mg/kg for 3 weeks.
Experiment [17] relates to Osteoclast. Briefly: Inhibition of survival rate of SD mouse osteoclasts at 100 nmol/L to 10 umol/L after 48 hrs by TRAP assay. Format: functional, cell-based.
In experiment [18] the test system is Mus musculus. Briefly: Antiinflammatory activity in mouse assessed as inhibition of xylene induced ear edema. Format: functional, organism-based.
The test system of experiment [19] is Rattus norvegicus. Briefly: Anti-acute-inflammatory activity in rat assessed as carrageenan induced paw edema volume at 46.4 mg/kg after 3 hrs. In kind it is functional. Put shortly: as §1
For experiment [20], the system named is Rattus norvegicus. Briefly: Anti-acute-inflammatory activity in rat assessed as carrageenan induced paw edema volume at 46.4 mg/kg after 5 hrs. Format: functional. Put shortly:
as §1

The species named for experiment [21] is Rattus norvegicus. Briefly: Anti-subacute-inflammatory activity in rat assessed as inhibition cotton pellet induced granuloma formation. Format: functional, organism-based.
Experiment [22] deals with Rattus norvegicus. Briefly: Anti-acute-inflammatory activity in rat assessed as carrageenan induced paw edema volume at 23.2 mg/kg after 4 hrs. Format: functional. Put shortly:
as §1

Experiment [23] relates to Mus musculus. Kind of experiment: Antihypertension activity in SD mouse assessed as diastolic arterial pressure at 92.9 mg/kg for 3 weeks. In kind it is functional, Artery. Put shortly: (§2)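 Animals were assigned to groups (n = 10) and dosed for 3 weeks, with CMC-Na as the vehicle group. Systolic pressure, diastolic pressure and heart rate were recorded 1 h after the last dose using a multi-channel tail-artery blood pressure system.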

The test system of experiment [24] is Rattus norvegicus. Kind of experiment: Anti-acute-inflammatory activity in rat assessed as carrageenan induced paw edema volume at 46.4 mg/kg after 1 hr. In kind it is functional. Put shortly: as §1
The test system of experiment [25] is Rattus norvegicus. Kind of experiment: Anti-acute-inflammatory activity in rat assessed as carrageenan induced paw edema volume at 46.4 mg/kg after 4 hrs. In kind it is functional. The method, boiled down:
as §1

In experiment [26] the test system is Rattus norvegicus. Kind of experiment: Anti-acute-inflammatory activity in rat assessed as carrageenan induced paw edema volume at 23.2 mg/kg after 3 hrs. In kind it is functional. Put shortly:
as §1

Experiment [27] concerns Mus musculus. Kind of experiment: Antihypertension activity in SD mouse assessed as systolic arterial pressure at 31 mg/kg for 3 weeks. In kind it is functional, Artery. Put shortly: as §2
Experiment [28] concerns Mus musculus. Kind of experiment: Antihypertension activity in SD mouse assessed as heart rate at 31 mg/kg for 3 weeks. Format: functional. The method, boiled down: as §2
For experiment [29], the system named is Mus musculus. Briefly: Antihypertension activity in SD mouse assessed as systolic arterial pressure at 92.9 mg/kg for 3 weeks. In kind it is functional, Artery. Put shortly: as §2
Experiment [30] deals with Rattus norvegicus. Briefly: Anti-acute-inflammatory activity in rat assessed as carrageenan induced paw edema volume at 23.2 mg/kg after 2 hrs. In kind it is functional. The method, boiled down: as §1
In experiment [31] the test system is Rattus norvegicus. Briefly: Anti-acute-inflammatory activity in rat assessed as carrageenan induced paw edema volume at 92.9 mg/kg after 5 hrs. Format: functional. The method, boiled down: as §1
Experiment [32] has as its system Rattus norvegicus. Briefly: Anti-acute-inflammatory activity in rat assessed as carrageenan induced paw edema volume at 92.9 mg/kg after 4 hrs. In kind it is functional. Put shortly: as §1
Experiment [33] is filed under the species Rattus norvegicus. Kind of experiment: Antiinflammatory activity in rat assessed as inhibition of Freund's adjuvant induced arthritis. Format: functional, organism-based.
Experiment [34] concerns Rattus norvegicus. Kind of experiment: Anti-acute-inflammatory activity in rat assessed as carrageenan induced paw edema volume at 23.2 mg/kg after 5 hrs. Format: functional. The method, boiled down: as §1
Experiment [35] has as its system Rattus norvegicus. Kind of experiment: Anti-acute-inflammatory activity in rat assessed as carrageenan induced paw edema volume at 92.9 mg/kg after 1 hr. Format: functional. Put shortly: as §1
The subject of experiment [36] is Mus musculus. Briefly: Antihypertension activity in SD mouse assessed as heart rate at 92.9 mg/kg for 3 weeks. Format: functional. The method, boiled down:
as §2

Experiment [37] has as its system Mus musculus. Kind of experiment: Nitric oxide level in SD mouse serum at 92.9 mg/kg for 3 weeks by nitrate reductase assay. Format: functional. The method, boiled down:
(§3)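 Animals were dosed for 3 weeks (n = 10) with a CMC-Na vehicle group. After the blood pressure readings, […] was drawn from the femoral artery and serum NO (µmol/L) was determined by nitrate reductase assay.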

Experiment [38] relates to Rattus norvegicus. Briefly: Anti-acute-inflammatory activity in rat assessed as carrageenan induced paw edema volume at 23.2 mg/kg after 1 hr. In kind it is functional. The method, boiled down: as §1
Experiment [39] deals with Rattus norvegicus. Kind of experiment: Anti-acute-inflammatory activity in rat assessed as carrageenan induced paw edema volume at 92.9 mg/kg after 6 hrs. Format: functional. Put shortly: as §1
Experiment [40] has as its system Mus musculus. Kind of experiment: Antihypertension activity in SD mouse assessed as diastolic arterial pressure at 31 mg/kg for 3 weeks. Format: functional, Artery. Put shortly:
as §2

For experiment [41], the system named is Rattus norvegicus. Briefly: Anti-acute-inflammatory activity in rat assessed as carrageenan induced paw edema volume at 46.4 mg/kg after 2 hrs. In kind it is functional. Put shortly: as §1
Experiment [42] has as its system Mus musculus. Kind of experiment: Nitric oxide level in SD mouse serum at 31 mg/kg for 3 weeks by nitrate reductase assay. In kind it is functional. Put shortly:
as §3

The subject of experiment [43] is Rattus norvegicus. Briefly: Anti-acute-inflammatory activity in rat assessed as carrageenan induced paw edema volume at 46.4 mg/kg after 6 hrs. Format: functional. Put shortly:
as §1

Experiment [44] has as its system Rattus norvegicus. Kind of experiment: Anti-acute-inflammatory activity in rat assessed as carrageenan induced paw edema volume at 92.9 mg/kg after 2 hrs. In kind it is functional. Put shortly:
as §1

Experiment [45] deals with Rattus norvegicus. Kind of experiment: Anti-acute-inflammatory activity in rat assessed as carrageenan induced paw edema volume at 92.9 mg/kg after 3 hrs. Format: functional. Put shortly: as §1
Experiment [46] relates to Rattus norvegicus. Briefly: Anti-acute-inflammatory activity in rat assessed as carrageenan induced paw edema volume at 23.2 mg/kg after 6 hrs. In kind it is functional. Put shortly:
as §1

Active and inactive are the calls of the source. The calls are words filed in the database; no cut-off is given here.

Consider `C[C@]12CCC(=O)C=C1CC[C@@H]1[C@@H]2[C@@H](O)C[C@@]2(C)[C@H]1CC[C@]2(O)C(=O)CO` [HYDROCORTISONE], for which the Activity in the experiment on Rattus norvegicus [1] turned out to be 109.6 mmHg; in the experiment with Rattus norvegicus [2], 0.85 mL; in the experiment on Osteoblast [3], 2.07 U; in the experiment with Rattus norvegicus [4], 156.7 mmHg; in the experiment on Rattus norvegicus [5] it was 0.15 mL; in the experiment with Osteoblast [6], 2.66 U. Further, the Activity in the experiment with Rattus norvegicus [7] worked out at 0.25 mL; in the experiment on Rattus norvegicus [8] it was 0.98 mL; with Rattus norvegicus [10] it was 28 µmol/L; in the experiment on Osteoblast [11], 2.69 U; in the experiment on Rattus norvegicus [12], 0.54 mL; in the experiment on Osteoblast [13] it was 2.26 U. The values for the Activity in the experiment with Rattus norvegicus [14] and in the experiment with Rattus norvegicus [16] were 1.02 mL and 365.2, respectively. The outcome with Osteoclast [9], in the experiment with Osteoclast [15] and in the experiment on Osteoclast [17] was Active.
In the case of `CC(CCOc1no[n+]([O-])c1S(=O)(=O)c1ccccc1)OC(=O)CCC(=O)OCC(=O)[C@@]1(O)CC[C@H]2[C@@H]3CCC4=CC(=O)CC[C@]4(C)[C@H]3[C@@H](O)C[C@@]21C` (some centres not stated), the outcome with Mus musculus [18] was Active.
Turning to `C[C@]12CCC(=O)C=C1CC[C@@H]1[C@@H]2[C@@H](O)C[C@@]2(C)[C@H]1CC[C@]2(O)C(=O)COC(=O)CCC(=O)OCCCCOc1no[n+]([O-])c1S(=O)(=O)c1ccccc1`, the outcome in the experiment with Mus musculus [18] was Active.
For the compound `C[C@]12CCC(=O)C=C1CC[C@@H]1[C@@H]2[C@@H](O)C[C@@]2(C)[C@H]1CC[C@]2(O)C(=O)COC(=O)CCC(=O)OCCOCCOc1no[n+]([O-])c1S(=O)(=O)c1ccccc1`, the Activity was 0.56 mL in the experiment with Rattus norvegicus [19]; 0.95 mL with Rattus norvegicus [20]; “Dose-dependent effect” in the experiment filed under Rattus norvegicus [21]; 0.99 mL with Rattus norvegicus [22]; 86.9 mmHg in the experiment on Mus musculus [23]; 1.89 U in the experiment on Osteoblast [3]. For the same compound, the Activity worked out at 0.13 mL with Rattus norvegicus [24]; 0.94 mL in the experiment on Rattus norvegicus [25]; 0.74 mL in the experiment with Rattus norvegicus [26]; 144.5 mmHg with Mus musculus [27]; 2.97 U with Osteoblast [6]; 360.3 in the experiment with Mus musculus [28]. Besides, the Activity is 137.8 mmHg in the experiment with Mus musculus [29]; 0.39 mL in the experiment with Rattus norvegicus [30]; 0.8 mL in the experiment with Rattus norvegicus [31]; 0.65 mL in the experiment with Rattus norvegicus [32]; 1.12 mL in the experiment with Rattus norvegicus [34]; 2.24 U in the experiment on Osteoblast [11]. Further, the Activity was found to be 0.12 mL with Rattus norvegicus [35]; 379.3 in the experiment on Mus musculus [36]; 40.9 µmol/L in the experiment on Mus musculus [37]; 0.1 mL in the experiment with Rattus norvegicus [38]; 0.81 mL in the experiment with Rattus norvegicus [39]; 97.8 mmHg in the experiment on Mus musculus [40]. The Activity with Rattus norvegicus [41] turned out to be 0.24 mL; in the experiment on Mus musculus [42] it was 31 µmol/L; in the experiment with Rattus norvegicus [43], 0.92 mL; in the experiment on Osteoblast [13] it was 1.54 U; with Rattus norvegicus [44], 0.22 mL; in the experiment on Rattus norvegicus [45], 0.41 mL. Moreover, the Activity with Rattus norvegicus [46] was found to be 1.07 mL. The outcome with Mus musculus [18] and in the experiment listed under Rattus norvegicus [33] was Active.
